Measured values from ChEMBL document CHEMBL1156107, “Synthesis of new alkylaminooxysterols with potent cell differentiating activities: identification of leads for the treatment of cancer and neurodegenerative diseases” (J Med Chem, 2009).
The source made the active and inactive calls. The rule behind the calls is not given here.

What was measured:
[1] = test system: P19; assay: Cytotoxicity against mouse P19 cells after 3 days by trypan blue exclusion assay; assay type: functional, cell-based; conditions: Mus musculus, P19, 72 h; read-out: IC50
Method in brief: (§1)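 U937 and P19 cells treated with compound. Cell death scored by trypan blue exclusion, with cells scraped, suspended in 0.25% w/v trypan blue in PBS and counted in a Malassez cell. IC50 is the concentration giving 50% cytotoxicity.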

[2] = test system: SK-MEL-28; assay: Cell cycle arrest in human SK-MEL-28 cells assessed as accumulation at S phase at 1 uM after 48 hrs by FACS analysis; assay type: functional
Method in brief: (§2)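 Cells plated at 250 000 per 100 mm plate and exposed to solvent vehicle or compound for 48 h. Trypsinized cells fixed in 70% ethanol, treated with 100 μg/mL RNase A for 30 min at 37 °C, then stained with 50 μg/mL propidium iodide in 0.25% Tween-20 for 30 min at 37 °C in the dark. DNA content of 1 × 10⁶ cells read by flow cytometry, giving sub-G1, G0/G1, S and G2/M fractions.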

[3] = test system: P19; assay: Induction of dendrite out growth in IL-4/GMCSF-stimulated mouse P19 cells assessed as dendrite length at 100 nM after 48 hrs by light microscopy; assay type: functional
[4] = test system: NB-4; assay: Cytotoxicity against human NB4 cells after 72 hrs by trypan blue exclusion assay; assay type: functional, cell-based; conditions: NB-4, 72 h
Method in brief: (§3)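 Cells were exposed for 72 h to the test agent at increasing concentrations from 10 nM to 20 μM, at 37 °C in humidified 5% CO2. Cells were scraped and resuspended in 0.25% w/v trypan blue in PBS, and dead cells were counted under a light microscope in a Malassez chamber. IC50 is the concentration giving 50% cytotoxicity. Values are mean ± SE of three independent experiments, each run in duplicate.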

[5] = test system: SW-620; assay: Cytotoxicity against human SW620 cells after 72 hrs by trypan blue exclusion assay; assay type: functional, cell-based; conditions: SW-620, 72 h; method in brief: as §3
[6] = test system: MCF7; assay: Induction of human MCF7 cell differentiation assessed as lipid accumulation in intracytoplasmic vesicle at 1 uM after 48 hrs by oil red O staining-based light microscopy; assay type: functional
Method in brief: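 MCF-7 cells on glass coverslips treated with drug, fixed in 3.7% paraformaldehyde for 1 h at room temperature, and stained with oil red O in 60% isopropanol with hematoxylin counterstain. Dye extracted with isopropanol and read at 510 nm, with control subtracted and the value normalized to SYBR green DNA stain.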

[7] = test system: P19; assay: Cytotoxicity against mouse P19 cells assessed as modification of cell morphology; assay type: functional
[8] = test system: U-937; assay: Cytotoxicity against human U937 cells after 3 days by trypan blue exclusion assay; assay type: functional, cell-based; conditions: Homo sapiens, U-937, 72 h; read-out: IC50; method in brief: as §1
[9] = test system: MCF7; assay: Cell cycle arrest in human MCF7 cells assessed as accumulation at pre-G1 phase at 1 uM after 48 hrs by FACS analysis; assay type: functional; method in brief: as §2
[10] = test system: MCF7; assay: Cell cycle arrest in human MCF7 cells assessed as accumulation at S phase at 1 uM after 48 hrs by FACS analysis; assay type: functional; method in brief: as §2
[11] = test system: KG-1; assay: Cytotoxicity against human KG1 cells after 72 hrs by trypan blue exclusion assay; assay type: functional, cell-based; conditions: KG-1, 72 h; method in brief: as §3
[12] = Cytotoxicity against mouse Neuro2a cells after 72 hrs by trypan blue exclusion assay; assay type: functional, cell-based; conditions: N2a; method in brief: as §3
[13] = test system: SK-MEL-28; assay: Cell cycle arrest in human SK-MEL-28 cells assessed as accumulation at G2/M phase at 1 uM after 48 hrs by FACS analysis; assay type: functional; conditions: in the assay text read “G0/G1 phase” for “G2/M phase”; method in brief: as §2
[14] = test system: SK-MEL-28; assay: Cell cycle arrest in human SK-MEL-28 cells assessed as accumulation at pre-G1 phase at 1 uM after 48 hrs by FACS analysis; assay type: functional; method in brief: as §2
[15] = Cytotoxicity against human U87 cells after 72 hrs by trypan blue exclusion assay; assay type: functional, cell-based, U-87MG ATCC; conditions: U-87 MG; method in brief: as §3
[16] = test system: U-937; assay: Cytotoxicity against human U937 cells after 72 hrs by trypan blue exclusion assay; assay type: functional, cell-based; conditions: U-937, 72 h; method in brief: as §3
[17] = test system: U-937; assay: Induction of dendrite out growth in IL-4/GMCSF-stimulated human U937 cells assessed as dendrite length at 100 nM after 48 hrs by light microscopy; assay type: functional
Method in brief: (§4)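 U937 cells at 1.1 × 10⁶ cells/mL were primed with 10 ng/mL PMA for 48 h in RPMI with 10% heat-inactivated serum. Adherent cells were then given 100 ng/mL IL-4 plus 100 ng/mL GM-CSF or 100 nM compound for 48 h. Dendrite length scored by light microscopy, from none to over 100 μm with a contact network.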

[18] = test system: SH-SY5Y; assay: Cytotoxicity against human SH-SY5Y cells after 72 hrs by trypan blue exclusion assay; assay type: functional, cell-based; method in brief: as §3
[19] = test system: HCT-8; assay: Cytotoxicity against human HCT8 cells after 72 hrs by trypan blue exclusion assay; assay type: functional, cell-based; conditions: HCT-8, 72 h; method in brief: as §3
[20] = test system: MCF7; assay: Cytotoxicity against human MCF7 cells after 72 hrs by trypan blue exclusion assay; assay type: functional, cell-based; conditions: MCF7, 72 h; method in brief: as §3
[21] = test system: U-937; assay: Cytotoxicity against human U937 cells assessed as modification of cell morphology; assay type: functional
[22] = test system: B16-F10; assay: Cytotoxicity against mouse B16F10 cells after 72 hrs by trypan blue exclusion assay; assay type: functional, cell-based; conditions: B16-F10, 72 h; method in brief: as §3
[23] = test system: MCF7; assay: Induction of human MCF7 cell differentiation assessed as stimulation of milk fat globulin expression at 1 uM after 48 hrs by immunocytochemistry; assay type: functional, cell-based
[24] = test system: U-937; assay: Induction of dendrite outgrowth in IL-4/GMCSF-stimulated human U937 cells assessed as dendrite length after 48 hrs by light microscopy; assay type: functional; method in brief: as §4
[25] = test system: MCF7; assay: Cell cycle arrest in human MCF7 cells assessed as accumulation at G2/M phase at 1 uM after 48 hrs by FACS analysis; assay type: functional; method in brief: as §2
[26] = test system: A549; assay: Cytotoxicity against human A549 cells after 72 hrs by trypan blue exclusion assay; assay type: functional, cell-based; conditions: A549, 72 h; method in brief: as §3
[27] = test system: SK-MEL-28; assay: Induction of melanogenesis in human SK-MEL-28 cells assessed as cellular melanin content at 1 uM after 48 hrs by spectrophotometry
[28] = test system: SK-MEL-28; assay: Effect on human SK-MEL-28 cell morphology assessed as change from fibroblastic to melanocytic morphology at 1 uM after 48 hrs by light microscopy
[29] = test system: MCF7; assay: Induction of human MCF7 cell differentiation assessed as milk fat accumulation in intracytoplasmic vesicle at 1 uM after 48 hrs by Bligh and Dyer method; assay type: functional, cell-based
Method in brief: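 MCF-7 cells (5 million) exposed to vehicle or compound for 48 h, washed three times in PBS. Lipids extracted by the Bligh and Dyer method and triglycerides quantified.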

[30] = test system: SK-MEL-28; assay: Cytotoxicity against human SK-MEL-28 cells after 72 hrs by trypan blue exclusion assay; assay type: functional, cell-based; conditions: SK-MEL-28, 72 h; method in brief: as §3
[31] = test system: SK-MEL-28; assay: Cell cycle arrest in human SK-MEL-28 cells assessed as accumulation at G1 phase at 1 uM after 48 hrs by FACS analysis; assay type: functional; method in brief: as §2
[32] = test system: P19; assay: Induction of dendrite outgrowth in IL-4/GMCSF-stimulated mouse P19 cells assessed as dendrite length after 48 hrs by light microscopy; assay type: functional
[33] = test system: MCF7; assay: Cell cycle arrest in human MCF7 cells assessed as accumulation at G1 phase at 1 uM after 48 hrs by FACS analysis; assay type: functional; method in brief: as §2
[34] = test system: SK-MEL-28; assay: Effect on human SK-MEL-28 cell morphology assessed as appearance of type 4 melanosomes at 1 uM after 48 hrs by transmission electron microscopy
[35] = test system: SK-N-SH; assay: Cytotoxicity against human SK-N-SH cells after 72 hrs by trypan blue exclusion assay; assay type: functional, cell-based; method in brief: as §3
[36] = Cytotoxicity against mouse TSA cells after 72 hrs by trypan blue exclusion assay; assay type: functional, cell-based; conditions: TS/A; method in brief: as §3
[37] = test system: SK-MEL-28; assay: Induction of melanogenesis in human SK-MEL-28 cells assessed as cellular melanin content at 1 uM after 48 hrs by fluorimetry; assay type: functional, cell-based; conditions: in the assay text read “by spectrophotometry” for “by fluorimetry”
Method in brief: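 SK-Mel-28 cells exposed to compound, washed in PBS and pelleted. Pellets of 2 × 10⁶ cells dissolved in 1 M NaOH for 1 h at 80 °C. Melanin read spectrophotometrically at 405 nm.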

[38] = test system: P19; assay: Cytotoxicity against mouse P19 cells after 72 hrs by trypan blue exclusion assay; assay type: functional, cell-based; conditions: P19, 72 h; method in brief: as §3

`CC(C)CCC[C@@H](C)[C@H]1CC[C@H]2[C@@H]3C[C@@H](NCCc4cnc[nH]4)[C@@]4(O)C[C@@H](O)CC[C@]4(C)[C@H]3CC[C@]12C` [DENDROGENIN A] gave an IC50 [1] of 2400 nM, an Activity [2] of 7% and an Activity [3] of 50 um. The IC50 [4] was 1320 nM, the IC50 [5] was 420 nM and the Activity [6] was “Active”. It also gave an Activity [7] of 65%, an IC50 [8] of 800 nM and an Activity [9] of 3%. The Activity [10] was 11%, the IC50 [11] was 5.53 µM and the IC50 [12] was 2320 nM. For the same compound, the Activity [13] was 10%, the Activity [14] was 1% and the IC50 [15] was 740 nM. It also gave an IC50 [16] of 790 nM, an Activity [17] of 50 um and an IC50 [18] of 1350 nM. For the same compound, the IC50 [19] was 890 nM, the IC50 [20] was 2310 nM and the Activity [21] was 40%. The IC50 [22] was 680 nM, the Activity [23] was “Active” and the Activity [24] was greater than 200 um. The Activity [25] was 11%, the IC50 [26] was 2560 nM and the Activity [27] was “Active”. The Activity [28] was “Active”, the Activity [29] was “Active” and the IC50 [30] was 2120 nM. It also gave an Activity [31] of 82%, an Activity [32] greater than 200 um and an Activity [33] of 75%. The Activity [34] was “Active”, the IC50 [35] was 2240 nM and the IC50 [36] was 1280 nM. The Activity [37] was “Active” and the IC50 [38] was 1800 nM.
